Reference: ChEMBL document CHEMBL1140469, “Novel, potent THC/anandamide (hybrid) analogs” (Bioorg Med Chem, 2007)

Columns and labels:
Mus musculus [1] = experiment: Antinociceptive activity in mouse at 30 mg/kg, iv by tail filck test; assay type: functional
In short: (§1)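 Mouse tail flick to radiant heat from bright light, 10-s cutoff. Baseline latency taken, then iv tail-vein dosing in ethanol:emulphor:saline 1:1:18, 0.1 mL/10 g. Retested 4 min later. Result expressed as %MPE, 6 mice/dose. ED50 from least-squares linear regression against log dose, in µmol/kg. Doses above 30 mg/kg not given.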

Cannabinoid receptor 2 = Cannabinoid receptor 2 (Homo sapiens, UniProt P34972); experiment: Displacement of [3H]CP-55940 from human CB2 receptor expressed in CHO cells; assay type: cell-based
Sequence of Cannabinoid receptor 2 (P34972 whole entry): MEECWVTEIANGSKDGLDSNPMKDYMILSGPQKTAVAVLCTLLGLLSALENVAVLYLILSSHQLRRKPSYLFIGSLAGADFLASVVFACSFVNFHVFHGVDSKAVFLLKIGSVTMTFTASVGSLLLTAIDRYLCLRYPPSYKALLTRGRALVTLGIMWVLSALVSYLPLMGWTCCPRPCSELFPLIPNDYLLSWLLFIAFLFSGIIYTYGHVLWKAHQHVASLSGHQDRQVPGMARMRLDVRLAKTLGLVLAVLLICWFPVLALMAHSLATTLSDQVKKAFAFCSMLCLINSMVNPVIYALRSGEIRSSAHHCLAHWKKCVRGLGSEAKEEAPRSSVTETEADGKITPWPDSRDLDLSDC
In short: (§2)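 Membranes (50 µg) from HEK-293 cells stably expressing human CB1 (DMEM, 10% FBS) or CHO cells stably expressing human CB2 (DMEM, 10% FCS). Incubated with 0.5 nM [3H]CP55,940 and test compound (1 nM–10 µM) in buffer with BSA 5 mg/mL, 1 h at 30 °C. Filtration, scintillation counting. Ki from displacement data; three experiments in triplicate.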

Mus musculus [2] = experiment: Suppression of spontaneous activity in mouse at 30 mg/kg, iv; assay type: functional
In short: (§3)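 Mice dosed iv in ethanol:emulphor:saline 1:1:18. After the 4-min tail-flick retest, each mouse spent 10 min in a photocell cage where beam interruptions were counted. Activity expressed as % of vehicle group, 6 mice/dose. ED50 from regression against log dose, in µmol/kg. Maximum dose 30 mg/kg.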

Cannabinoid receptor 1 = Cannabinoid receptor 1 (Homo sapiens, UniProt P21554); experiment: Displacement of [3H]CP-55940 from human CB1 receptor expressed in HEK293 cells; assay type: cell-based; in short: as §2
Sequence of Cannabinoid receptor 1 (P21554 whole entry): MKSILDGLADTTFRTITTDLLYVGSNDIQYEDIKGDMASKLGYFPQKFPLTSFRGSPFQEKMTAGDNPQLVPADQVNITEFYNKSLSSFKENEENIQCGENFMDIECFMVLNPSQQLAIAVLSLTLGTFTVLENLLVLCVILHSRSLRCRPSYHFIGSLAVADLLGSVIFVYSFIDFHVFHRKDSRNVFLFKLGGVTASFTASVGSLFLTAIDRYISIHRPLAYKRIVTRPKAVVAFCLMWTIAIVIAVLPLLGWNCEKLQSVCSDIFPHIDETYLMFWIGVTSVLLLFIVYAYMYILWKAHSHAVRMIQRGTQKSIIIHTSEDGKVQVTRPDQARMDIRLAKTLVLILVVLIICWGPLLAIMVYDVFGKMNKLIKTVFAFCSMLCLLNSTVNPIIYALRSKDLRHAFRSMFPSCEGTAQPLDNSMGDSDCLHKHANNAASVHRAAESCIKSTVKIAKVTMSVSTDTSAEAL

Mus musculus [3] = experiment: Hypothermic activity in mouse assessed as change in rectal temperature at 30 mg/kg, iv after 4 mins; assay type: functional
In short: (§4)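 A separate group of mice had rectal temperature taken by thermistor probe inserted 25 mm, before and 4 min after iv dosing in ethanol:emulphor:saline 1:1:18. Change is the pre minus post difference. ED50 from regression against log dose, in µmol/kg; otherwise maximal change given with its dose. Maximum dose 30 mg/kg.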

Mus musculus [4] = experiment: Induction of ring immobility in mouse at 30 mg/kg, iv; assay type: functional
In short: (§5)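 Right after the temperature reading, iv-dosed mice (ethanol:emulphor:saline 1:1:18) were placed on a 5.5-cm ring set 16 cm high. Time spent motionless over 5 min was recorded. ED50 from regression against log dose, in µmol/kg; otherwise maximal effect given with its dose. Maximum dose 30 mg/kg.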

Mus musculus [5] = experiment: Antinociceptive activity in iv dosed mouse by tail filck test; assay type: functional; in short: as §1
Mus musculus [6] = experiment: Induction of ring immobility in iv dosed mouse; assay type: functional; in short: as §5
Mus musculus [7] = experiment: Suppression of spontaneous activity in iv dosed mouse; assay type: functional; in short: as §3
Mus musculus [8] = experiment: Hypothermic activity in iv dosed mouse assessed as change in rectal temperature after 4 mins; assay type: functional; in short: as §4

SMILES | Activity (Mus musculus [1]) [%] | Ki (Cannabinoid receptor 2) [nM] | Activity (Mus musculus [2]) [%] | Ki (Cannabinoid receptor 1) [nM] | Activity (Mus musculus [3]) [°C] | Activity (Mus musculus [4]) [%] | ED50 (Mus musculus [5]) [µmol/kg] | ED50 (Mus musculus [6]) [µmol/kg] | ED50 (Mus musculus [7]) [µmol/kg] | ED50 (Mus musculus [8]) [µmol/kg]
CCCCCCC(C)(C)c1ccc(OCC/C=C\C/C=C\CCCC(=O)N[C@H](C)CO)cc1 | 30.7 | 78.2 | 44.9 | 195 | -0.5 | 13.4 | – | – | – | –
C[C@H](CO)NC(=O)CCC/C=C\C/C=C\CCOc1cccc(C(C)(C)CCCCO)c1 | – | 10.9 | – | 79 | – | – | 0.6 | 0.7 | 1.1 | 2.8
C[C@H](CO)NC(=O)CCC/C=C\C/C=C\CCOc1cccc(C(C)(C)CCCCBr)c1 | – | 7.46 | – | 8.87 | – | – | 0.8 | 1.4 | 0.7 | 2.1
C[C@H](CO)NC(=O)CCC/C=C\C/C=C\CCOc1cccc(C(C)(C)CCCCN=[N+]=[N-])c1 | – | 2.52 | – | 2.74 | – | – | 0.2 | 0.3 | 0.2 | 1.95
CCCCCCC(C)(C)c1cccc(OCC/C=C\C/C=C\C/C=C\CCCC(=O)N[C@H](C)CO)c1 | 61 | 189 | 55 | 131 | -0.9 | 22 | – | – | – | –
CCCCCCC(C)(C)c1cccc(OCC/C=C\C/C=C\CCCC(=O)N[C@H](C)CO)c1 | – | 21.5 | – | 8.55 | – | – | 8.45 | 9.66 | 3.73 | 7.8
CCCCCCC(C)(C)c1ccccc1/C=C\C/C=C\C/C=C\CCCC(=O)N[C@H](C)CO | 50 | 257 | – | 86.3 | -0.87 | – | – | 27.7 | 25.7 | –
